Assay results pooled from the literature.
Compare with care: the assays were run in different laboratories.
Target: cAMP-dependent protein kinase catalytic subunit PRKX (PRKX, Homo sapiens, UniProt P51817)
Sequence (P51817 1-358, as in one of the studies): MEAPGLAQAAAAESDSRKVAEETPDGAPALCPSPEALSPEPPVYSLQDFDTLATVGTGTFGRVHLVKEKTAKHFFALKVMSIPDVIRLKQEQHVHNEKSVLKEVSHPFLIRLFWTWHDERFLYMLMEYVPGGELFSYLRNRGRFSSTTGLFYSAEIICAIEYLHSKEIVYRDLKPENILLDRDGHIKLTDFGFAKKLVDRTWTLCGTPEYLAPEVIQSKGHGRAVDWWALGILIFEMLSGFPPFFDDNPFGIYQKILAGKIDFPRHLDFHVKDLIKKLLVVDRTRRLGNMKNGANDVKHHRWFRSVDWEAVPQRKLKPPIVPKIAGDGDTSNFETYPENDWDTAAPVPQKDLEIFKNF

`COc1cc2ncnc(Nc3ccc(Oc4ccccc4)c(C)c3C)c2cc1OC` has an inhibition of -12% (enzyme activity; inhibitor; 1 µM).
With `Nc1ncnc2occ(-c3ccc(NC(=O)Nc4cc(C(F)(F)F)ccc4F)cc3)c12` the remaining signal was 74% (cell-free assay; inhibitor; 20 µM).
For `COc1cc(Cl)c(C(=O)N[C@@H](CN[C@H]2CC[C@@H](N)CC2)Cc2ccc(C#N)cc2)cc1-c1ccc(CN[C@H](C)c2ccc(C)cc2)o1`, the remaining activity was 97% (enzyme activity; inhibitor; 1 µM).
`CC/C(=N\NC(=O)C(C)Nc1ccccc1)c1ccc(O)c(C)c1O` (centres unmarked) has an inhibition of 45.2% (enzyme activity; inhibitor; 0.1 µM).
`Cc1cc(NC(=O)c2cccc3cc(-c4cccc5[nH]nc(N)c45)ccc23)ccc1F` gave an activity vs control of 101% (enzyme activity; inhibitor; 0.1 µM).
The remaining signal of `N#CCCc1ccc2c(c1)-c1[nH]c3ccc([N+](=O)[O-])cc3c1CC(=O)N2` is reported as 78.4% (cell-free assay; 0.5 µM).
With `CCCOc1ccc(OC)c(F)c1C(=O)c1ccc(C(=O)N[C@@H]2CNC[C@H]2NC(=O)c2ccc3[nH]ncc3c2)cc1` the remaining activity was 5% (enzyme activity; inhibitor; 0.5 µM).
`CS(=O)(=O)N1CCCC(NC(=O)[C@H](CCC2CCCCC2)NC(=O)c2ccc(CNc3ncnc4c3nnn4-c3ccccc3)cc2)C1` (some centres unmarked) gave a remaining binding of 100% (cell-free assay; competition with immobilised ligand; 0.1 µM).
For `CC(C)(C)c1nc2c(s1)c1nc(N)ncc1c1ccc(NS(=O)(=O)c3c(F)cccc3F)c(F)c12`, the remaining activity was 82% (enzyme activity; inhibitor; radiometric; 1 µM).
For `O=C(Nc1cnn(-c2csc(C(=O)NC3COC3)c2)c1)Nc1c(F)cccc1Cl`, the remaining activity was 91.5% (enzyme activity; inhibitor; 5 µM).
For `NS(=O)(=O)c1cc(NC(=O)C2(c3ccccc3Cl)CC2)ccc1Oc1cccc(Cl)c1`, the remaining binding was 77% (cell-free assay; competition with immobilised ligand; 1 µM).
`CN(C)c1nccc(-c2cnc3ncccn23)n1` gave a remaining binding of 94% (binding; 1 µM).
For `C[C@@H](c1cccc(C#N)c1)n1cc(Cl)cc(C(N)=O)c1=N`, the remaining binding was 100% (cell-free assay; competition with immobilised ligand; 1 µM).
`CC(C)(O)[C@H]1CC[C@H](Nc2ccc3ncc(-c4cccc(C(F)(F)F)c4)n3n2)CC1` gave a remaining activity of 103% (enzyme activity; inhibitor; 1 µM).
With `O=C1NC(=O)c2cc(Nc3ccc(F)cc3)c(Nc3ccc(F)cc3)cc21` the remaining signal was 103% (cell-free assay; 0.5 µM).
`CNCc1ccccc1-c1csc([C@@H](C)Nc2nc(C)nc3cc(OC)c(OC)cc23)c1` has a remaining binding of 67% (cell-free assay; competition with immobilised ligand; 1 µM).
`Cc1ccc(C(=O)Nc2ccc(CN3CCN(C)CC3)c(C(F)(F)F)c2)cc1C#Cc1cnc2cccnn12` gave a remaining activity of 77% (enzyme activity; 23.5 nM).
`N#Cc1ccc(Nc2ccc3[nH]c(=O)[nH]c3c2)c(Cl)c1` gave a remaining binding of 100% (cell-free assay; competition with immobilised ligand; 1 µM).
`CCN(CC)CCNC(=O)c1c(C)[nH]c(/C=C2\C(=O)Nc3ccc(F)cc32)c1C` gave an inhibition of 15% (enzyme activity; inhibitor; 10 µM).
`CO[C@@H](C)c1c(Nc2ccc([C@H](N(C)C(=O)C3CCS(=O)(=O)CC3)C(F)(F)F)cc2)cnc2cc(Cl)nn12` gave a remaining binding of 88% (cell-free assay; competition with immobilised ligand; 1 µM).
`CCN(CC)c1ccc(C2=NNC(=O)CC2C)cc1[N+](=O)[O-]` (centres unmarked) gave a remaining activity of 91% (enzyme activity; inhibitor; 10 µM).
`O=C(Nc1cccnn1)N1CCC(=Cc2cccc(Oc3ccc(C(F)(F)F)cn3)c2)CC1` gave a remaining binding of 87% (cell-free assay; competition with immobilised ligand; 1 µM).
`CNC(=O)c1cc(Oc2ccc(NC(=O)Nc3ccc(Cl)c(C(F)(F)F)c3)cc2)ccn1` gave an inhibition of 8% (enzyme activity; inhibitor; 0.3 µM).
`Cn1cnc(Br)c1C1=CN(c2ncnc3[nH]cnc23)CCS1` has an inhibition of 17.6% (enzyme activity; inhibitor; radiometric; 50 nM).
`Cc1cc(NC(=O)c2cccc(S(F)(F)(F)(F)F)c2)cc(-n2ccn3nc(-c4cccnc4)cc23)c1` has a remaining binding of 100% (cell-free assay; competition with immobilised ligand; 1 µM).
The inhibition of `Cc1ccc(Nc2nccc(N(C)c3ccc4c(C)n(C)nc4c3)n2)cc1S(N)(=O)=O` is reported as 88% (enzyme activity; inhibitor; 10 µM).
